In ChEMBL document CHEMBL1156877, “Discovery of 6-benzyloxyquinolines as c-Met selective kinase inhibitors” (Bioorg Med Chem Lett, 2010):

What was measured:
A549 = experiment: Cytotoxicity against human A549 cells after 96 hrs by WST8 assay; details: A549, 96 h
[1] = molecular target: Fibroblast growth factor receptor 2 (Homo sapiens, UniProt P21802); experiment: Inhibition of recombinant FGFR2 by TR-FRET assay
In short: (§1)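 Recombinant tyrosine kinase incubated with test compound and substrate peptide/ATP for 90 min at 30 °C; enzyme amount, ATP level, substrate and cation vary by kinase. Reaction stopped, then TR-FRET reagent with europium-labelled anti-phospho-substrate antibody added for 5 min at room temperature; substrate phosphorylation read as time-resolved fluorescence.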

[2] = molecular target: Tyrosine-protein kinase Fyn (Homo sapiens, UniProt P06241); experiment: Inhibition of recombinant Fyn by TR-FRET assay; in short: as §1
Tyrosine-protein kinase Fyn, sequence (P06241 whole entry): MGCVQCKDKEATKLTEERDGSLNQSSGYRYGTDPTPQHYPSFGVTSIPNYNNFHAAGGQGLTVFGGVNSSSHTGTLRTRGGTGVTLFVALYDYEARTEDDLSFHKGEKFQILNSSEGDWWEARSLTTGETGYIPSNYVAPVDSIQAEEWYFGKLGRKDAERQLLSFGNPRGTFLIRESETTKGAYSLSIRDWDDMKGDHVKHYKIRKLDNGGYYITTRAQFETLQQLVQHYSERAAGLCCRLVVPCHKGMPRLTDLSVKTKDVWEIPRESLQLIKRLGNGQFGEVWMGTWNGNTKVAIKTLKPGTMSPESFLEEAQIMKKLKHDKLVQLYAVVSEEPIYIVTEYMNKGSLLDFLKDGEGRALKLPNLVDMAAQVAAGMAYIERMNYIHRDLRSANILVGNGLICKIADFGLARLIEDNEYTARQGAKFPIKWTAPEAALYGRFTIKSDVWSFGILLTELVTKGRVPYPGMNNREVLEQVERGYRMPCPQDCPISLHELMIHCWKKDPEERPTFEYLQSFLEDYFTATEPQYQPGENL

[3] = molecular target: T1, Protein kinase C beta type (Homo sapiens, UniProt P05771); experiment: Inhibition of recombinant PKCbeta1 by IMAP assay
T1 sequence (P05771 whole entry): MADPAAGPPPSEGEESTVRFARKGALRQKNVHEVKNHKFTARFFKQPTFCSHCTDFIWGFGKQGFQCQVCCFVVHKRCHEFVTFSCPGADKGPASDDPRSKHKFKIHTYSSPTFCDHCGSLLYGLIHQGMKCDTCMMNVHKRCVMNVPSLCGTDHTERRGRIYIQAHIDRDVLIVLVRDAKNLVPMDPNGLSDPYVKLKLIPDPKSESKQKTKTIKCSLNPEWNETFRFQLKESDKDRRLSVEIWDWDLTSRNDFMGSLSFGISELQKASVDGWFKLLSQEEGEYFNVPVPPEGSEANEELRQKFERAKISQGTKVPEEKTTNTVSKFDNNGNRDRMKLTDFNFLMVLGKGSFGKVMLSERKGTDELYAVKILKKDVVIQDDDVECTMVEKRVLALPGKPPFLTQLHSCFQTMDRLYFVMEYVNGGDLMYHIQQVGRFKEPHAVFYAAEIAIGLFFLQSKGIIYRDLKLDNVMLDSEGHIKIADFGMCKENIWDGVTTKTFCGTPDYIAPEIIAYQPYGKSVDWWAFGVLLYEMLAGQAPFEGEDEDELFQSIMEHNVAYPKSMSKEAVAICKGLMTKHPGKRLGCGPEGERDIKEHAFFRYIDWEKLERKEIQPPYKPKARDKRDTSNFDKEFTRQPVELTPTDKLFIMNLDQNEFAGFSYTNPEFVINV
In short: (§2)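 Recombinant enzyme mixed with test compound and substrate peptide/ATP solution, incubated 90 min at 30 °C; enzyme quantity, ATP, substrate and cation set per kinase. IMAP reagent then added for 5 min at room temperature, and peptide phosphorylation quantified by fluorescence polarization.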

NCI-N87 = experiment: Cytotoxicity against human NCI-N87 cells after 96 hrs by WST8 assay; details: NCI-N87, 96 h
HUVEC = experiment: Inhibition of HGF-induced proliferation of HUVEC after 96 hrs by WST8 assay; details: Homo sapiens
DU-145 = experiment: Cytotoxicity against human DU145 cells after 96 hrs by WST8 assay; details: DU-145, 96 h
[4] = molecular target: Protein kinase C alpha type (Homo sapiens, UniProt P17252); experiment: Inhibition of recombinant PKCalpha by IMAP assay; in short: as §2
[5] = molecular target: T1, Protein kinase C beta type; experiment: Inhibition of recombinant PKCbeta2 by IMAP assay; in short: as §2
COLO 205 = experiment: Cytotoxicity against human COLO205 cells after 96 hrs by WST8 assay; details: COLO 205, 96 h
CWR22R = experiment: Cytotoxicity against human 22Rv1 cells after 96 hrs by WST8 assay; details: 22Rv1, 96 h
[6] = Inhibition of recombinant PDGFR by TR-FRET assay; in short: as §1
ASPC1 = experiment: Cytotoxicity against human AsPC1 cells after 96 hrs by WST8 assay; details: ASPC1, 96 h
[7] = molecular target: T2, Receptor-type tyrosine-protein kinase FLT3 (Homo sapiens, UniProt P36888); experiment: Inhibition of recombinant Flt3 by TR-FRET assay; in short: as §1
T2 sequence (P36888 whole entry): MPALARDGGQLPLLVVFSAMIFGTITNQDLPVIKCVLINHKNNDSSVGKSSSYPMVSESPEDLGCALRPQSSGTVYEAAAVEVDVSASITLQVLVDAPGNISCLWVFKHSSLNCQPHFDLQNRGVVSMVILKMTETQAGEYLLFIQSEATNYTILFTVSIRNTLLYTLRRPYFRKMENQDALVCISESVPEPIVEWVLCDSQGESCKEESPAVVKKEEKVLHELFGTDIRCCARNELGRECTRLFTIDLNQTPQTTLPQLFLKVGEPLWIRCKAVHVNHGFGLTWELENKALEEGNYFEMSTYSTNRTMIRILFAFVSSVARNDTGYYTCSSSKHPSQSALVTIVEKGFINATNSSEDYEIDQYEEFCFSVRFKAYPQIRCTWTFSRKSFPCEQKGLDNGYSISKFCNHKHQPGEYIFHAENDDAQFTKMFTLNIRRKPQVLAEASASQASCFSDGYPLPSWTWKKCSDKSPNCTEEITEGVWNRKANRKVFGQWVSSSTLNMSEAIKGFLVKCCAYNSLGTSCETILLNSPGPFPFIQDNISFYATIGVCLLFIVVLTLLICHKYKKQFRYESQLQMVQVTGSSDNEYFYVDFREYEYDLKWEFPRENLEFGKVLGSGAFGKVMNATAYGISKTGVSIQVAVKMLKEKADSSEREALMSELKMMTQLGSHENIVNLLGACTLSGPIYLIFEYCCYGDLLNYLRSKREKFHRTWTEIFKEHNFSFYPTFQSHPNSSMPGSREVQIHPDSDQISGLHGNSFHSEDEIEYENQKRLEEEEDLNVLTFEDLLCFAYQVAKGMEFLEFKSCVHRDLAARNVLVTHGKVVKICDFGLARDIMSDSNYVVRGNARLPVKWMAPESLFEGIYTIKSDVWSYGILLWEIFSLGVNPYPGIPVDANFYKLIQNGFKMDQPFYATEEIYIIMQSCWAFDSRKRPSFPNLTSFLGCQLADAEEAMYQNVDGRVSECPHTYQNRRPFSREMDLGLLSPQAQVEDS

[8] = Inhibition of recombinant PKA by IMAP assay; in short: as §2
CAPAN-1 = experiment: Cytotoxicity against human Capan1 cells after 96 hrs by WST8 assay; details: CAPAN-1, 96 h
[9] = molecular target: T3, Tyrosine-protein kinase receptor UFO (Homo sapiens, UniProt P30530); experiment: Inhibition of recombinant AXL by TR-FRET assay; in short: as §1
T3 sequence (P30530 whole entry): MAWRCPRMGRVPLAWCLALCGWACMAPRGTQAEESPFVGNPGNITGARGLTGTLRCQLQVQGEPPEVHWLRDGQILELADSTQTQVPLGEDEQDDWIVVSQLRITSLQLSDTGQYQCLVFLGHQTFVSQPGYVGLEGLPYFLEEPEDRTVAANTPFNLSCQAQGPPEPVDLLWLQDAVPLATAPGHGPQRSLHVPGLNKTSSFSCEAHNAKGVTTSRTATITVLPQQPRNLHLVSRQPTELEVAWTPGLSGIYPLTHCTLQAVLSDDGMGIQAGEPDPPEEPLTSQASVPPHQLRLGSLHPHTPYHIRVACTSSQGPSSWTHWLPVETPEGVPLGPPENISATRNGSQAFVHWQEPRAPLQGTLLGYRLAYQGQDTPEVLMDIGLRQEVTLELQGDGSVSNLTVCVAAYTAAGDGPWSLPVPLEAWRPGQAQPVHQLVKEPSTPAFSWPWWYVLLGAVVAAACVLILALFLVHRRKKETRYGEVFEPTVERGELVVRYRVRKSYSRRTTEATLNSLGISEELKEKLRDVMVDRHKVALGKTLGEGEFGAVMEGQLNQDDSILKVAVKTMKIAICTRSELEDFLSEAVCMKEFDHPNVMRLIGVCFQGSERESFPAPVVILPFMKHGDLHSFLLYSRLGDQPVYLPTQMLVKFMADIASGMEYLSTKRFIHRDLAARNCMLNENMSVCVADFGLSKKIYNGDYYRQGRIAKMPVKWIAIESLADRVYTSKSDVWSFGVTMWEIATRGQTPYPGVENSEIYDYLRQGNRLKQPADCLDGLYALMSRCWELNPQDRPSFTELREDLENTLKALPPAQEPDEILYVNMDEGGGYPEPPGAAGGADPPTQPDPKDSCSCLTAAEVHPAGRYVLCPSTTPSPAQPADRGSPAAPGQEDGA

[10] = molecular target: Cyclin-dependent kinase 2 (Homo sapiens, UniProt P24941); experiment: Inhibition of recombinant CDK2 by IMAP assay; in short: as §2
[11] = molecular target: Insulin-like growth factor 1 receptor (Homo sapiens, UniProt P08069); experiment: Inhibition of recombinant IGF1R by TR-FRET assay; in short: as §1
Insulin-like growth factor 1 receptor, sequence (P08069 31-736 limits assumed): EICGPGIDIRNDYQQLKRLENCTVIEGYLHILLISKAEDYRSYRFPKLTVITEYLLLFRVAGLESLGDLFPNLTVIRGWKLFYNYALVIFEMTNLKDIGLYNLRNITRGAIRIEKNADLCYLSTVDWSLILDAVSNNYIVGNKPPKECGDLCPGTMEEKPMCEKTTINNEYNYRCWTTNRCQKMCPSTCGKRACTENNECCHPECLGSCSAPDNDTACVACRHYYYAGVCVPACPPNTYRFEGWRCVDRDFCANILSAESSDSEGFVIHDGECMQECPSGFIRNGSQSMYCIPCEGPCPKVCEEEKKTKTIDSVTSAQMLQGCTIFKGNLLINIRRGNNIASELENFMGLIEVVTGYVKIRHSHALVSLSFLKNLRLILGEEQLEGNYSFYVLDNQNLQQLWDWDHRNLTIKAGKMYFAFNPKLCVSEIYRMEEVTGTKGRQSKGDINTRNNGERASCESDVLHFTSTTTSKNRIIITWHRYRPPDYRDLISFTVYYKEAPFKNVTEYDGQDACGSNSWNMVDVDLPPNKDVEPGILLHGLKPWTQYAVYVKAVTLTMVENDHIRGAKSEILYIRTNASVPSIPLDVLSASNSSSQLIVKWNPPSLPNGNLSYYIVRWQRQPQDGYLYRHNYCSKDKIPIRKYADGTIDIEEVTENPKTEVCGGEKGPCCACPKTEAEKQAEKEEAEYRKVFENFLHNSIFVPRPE
Insulin-like growth factor 1 receptor, sequence (P08069 741-1367 limits assumed): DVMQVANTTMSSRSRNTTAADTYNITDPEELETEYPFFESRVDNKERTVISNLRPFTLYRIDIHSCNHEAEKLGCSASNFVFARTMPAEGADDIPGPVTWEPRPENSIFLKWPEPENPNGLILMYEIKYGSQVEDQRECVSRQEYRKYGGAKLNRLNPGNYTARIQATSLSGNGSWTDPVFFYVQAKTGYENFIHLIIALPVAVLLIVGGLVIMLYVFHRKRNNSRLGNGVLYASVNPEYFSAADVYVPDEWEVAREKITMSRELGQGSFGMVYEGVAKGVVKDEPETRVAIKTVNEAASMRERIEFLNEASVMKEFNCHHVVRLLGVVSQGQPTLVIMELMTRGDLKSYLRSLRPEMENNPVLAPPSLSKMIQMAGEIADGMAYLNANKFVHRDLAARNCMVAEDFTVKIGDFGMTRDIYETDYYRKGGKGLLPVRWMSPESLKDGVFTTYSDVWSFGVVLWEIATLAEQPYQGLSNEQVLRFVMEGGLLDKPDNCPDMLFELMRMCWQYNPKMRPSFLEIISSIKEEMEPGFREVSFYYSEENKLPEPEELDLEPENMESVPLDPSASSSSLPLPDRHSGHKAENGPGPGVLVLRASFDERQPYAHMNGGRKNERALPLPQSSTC

Fibroblast growth factor receptor 2, sequence (P21802 whole entry): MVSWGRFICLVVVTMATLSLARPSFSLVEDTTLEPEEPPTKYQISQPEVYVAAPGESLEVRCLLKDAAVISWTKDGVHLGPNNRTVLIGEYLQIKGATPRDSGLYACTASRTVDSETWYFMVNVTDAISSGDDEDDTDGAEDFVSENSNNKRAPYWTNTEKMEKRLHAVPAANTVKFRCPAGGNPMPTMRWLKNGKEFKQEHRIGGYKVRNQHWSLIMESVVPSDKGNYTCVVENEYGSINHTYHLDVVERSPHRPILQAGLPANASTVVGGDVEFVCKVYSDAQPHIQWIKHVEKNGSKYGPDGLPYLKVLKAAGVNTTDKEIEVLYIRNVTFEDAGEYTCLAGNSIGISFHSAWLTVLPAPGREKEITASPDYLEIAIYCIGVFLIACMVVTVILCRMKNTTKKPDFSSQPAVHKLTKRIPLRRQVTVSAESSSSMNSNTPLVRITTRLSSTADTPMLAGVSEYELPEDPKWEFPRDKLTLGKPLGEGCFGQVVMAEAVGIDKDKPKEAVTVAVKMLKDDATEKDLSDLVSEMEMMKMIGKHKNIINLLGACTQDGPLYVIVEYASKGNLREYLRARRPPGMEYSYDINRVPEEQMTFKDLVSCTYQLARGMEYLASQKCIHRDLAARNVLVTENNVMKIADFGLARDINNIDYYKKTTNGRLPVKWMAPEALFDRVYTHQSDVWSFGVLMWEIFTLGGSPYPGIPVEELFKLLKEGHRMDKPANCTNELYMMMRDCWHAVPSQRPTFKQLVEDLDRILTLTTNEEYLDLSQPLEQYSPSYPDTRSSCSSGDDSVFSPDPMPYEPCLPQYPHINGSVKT

IC50 [1]: 12 µM
IC50 [2]: 25 µM
IC50 [3]: > 50 µM
IC50 [4]: > 50 µM
IC50 [5]: > 50 µM
IC50 [6]: > 50 µM
IC50 [7]: 15 µM
IC50 [8]: > 50 µM
IC50 [9]: 0.43 µM
IC50 [10]: > 50 µM
IC50 [11]: 27 µM
SMILES: C[C@@H](Oc1ccc2ncc(C3CC3C(N)=O)cc2c1)c1c(Cl)ccc(F)c1Cl (some centres undefined)
IC50 (A549): > 1 µM
IC50 (NCI-N87): > 1 µM
IC50 (HUVEC): 0.3 µM
IC50 (DU-145): > 1 µM
IC50 (COLO 205): > 1 µM
IC50 (CWR22R): > 1 µM
IC50 (ASPC1): > 1 µM
IC50 (CAPAN-1): > 1 µM
